Source: ChEMBL document CHEMBL3045677, “Sulfonamide-1,2,4-thiadiazole derivatives as antifungal and antibacterial agents: synthesis, biological evaluation, lipophilicity, and conformational studies” (2010)
Values after ≈ are worked out from the molar mass of the structure shown.

Experiments:
Penicillium ochrochloron = experiment: Antifungal activity against Penicillium ochrochloron ATCC 9112 at 28 degC measured after 72 hr by microdilution method; format: functional; settings: ATCC 9112, 72 h
Procedure, shortened: (§1)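 Fungi were kept on malt agar at 4 °C. Spores were washed off with sterile 0.85% saline containing 0.1% Tween 80 and adjusted to about 1.0×10⁵ per well. Compounds were dissolved in DMSO (1 mg/ml stock) and serially diluted in malt broth with inoculum in 96-well plates, 72 h at 28 °C, for MIC. MFC came from subculture into fresh broth for a further 72 h at 28 °C.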

Staphylococcus aureus [1] = experiment: Antibacterial activity against Staphylococcus aureus ATCC 6538 at […] degC measured after 24 hr by microdilution method; format: functional; settings: ATCC 6538, 24 h
Procedure, shortened: (§2)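 Bacteria suspended in sterile saline at 1.0×10⁵ CFU/ml and added at 1.0×10⁴ CFU per well to LB broth with compound (1 mg/ml) in 96-well plates. Incubated 24 h at […] °C. MIC was the lowest concentration without visible growth under a binocular microscope. OD 655 nm was read against a blank and a positive control.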

Escherichia coli [2] = experiment: Antibacterial activity against Escherichia coli ATCC 35210 at […] degC measured after 24 hr by microdilution method; format: functional; settings: ATCC 35210, 24 h; procedure, shortened: as §2
Escherichia coli [3] = experiment: Antibacterial activity against Escherichia coli ATCC 35210 at […] degC measured after 72 hr by microdilution method; format: functional; settings: ATCC 35210, 72 h
Procedure, shortened: (§3)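 Bactericidal endpoint: after the 24 h broth microdilution (1.0×10⁴ CFU per well, LB broth, […] °C), wells were serially subcultured into plates of fresh broth and incubated a further 72 h. MBC was the lowest concentration with no visible growth, taken as 99.5% killing of the original inoculum.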

Aspergillus fumigatus = experiment: Antifungal activity against plant isolate Aspergillus fumigatus at 28 degC measured after 72 hr by microdilution method; format: functional; procedure, shortened: as §1
Pseudomonas aeruginosa [4] = experiment: Antibacterial activity against Pseudomonas aeruginosa ATCC 27853 at […] degC measured after 72 hr by microdilution method; format: functional; settings: ATCC 27853, 72 h; procedure, shortened: as §3
Bacillus cereus [5] = experiment: Antibacterial activity against clinical isolate Bacillus cereus at […] degC measured after 24 hr by microdilution method; format: functional; procedure, shortened: as §2
Talaromyces funiculosus = experiment: Antifungal activity against Talaromyces funiculosus ATCC 36839 at 28 degC measured after 72 hr by microdilution method; format: functional; settings: ATCC 36839, 72 h; procedure, shortened: as §1
Micrococcus flavus [6] = experiment: Antibacterial activity against Micrococcus flavus ATCC 10240 at […] degC measured after 24 hr by microdilution method; format: functional; settings: ATCC 10240, 24 h; procedure, shortened: as §2
Listeria monocytogenes [7] = experiment: Antibacterial activity against Listeria monocytogenes NCTC 7973 at […] degC measured after 72 hr by microdilution method; format: functional; settings: NCTC 7973, 72 h; procedure, shortened: as §3
Aspergillus versicolor = experiment: Antifungal activity against Aspergillus versicolor ATCC 11730 at 28 degC measured after 72 hr by microdilution method; format: functional; settings: ATCC 11730, 72 h; procedure, shortened: as §1
Micrococcus flavus [8] = experiment: Antibacterial activity against Micrococcus flavus ATCC 10240 at […] degC measured after 72 hr by microdilution method; format: functional; settings: ATCC 10240, 72 h; procedure, shortened: as §3
Proteus mirabilis [9] = experiment: Antibacterial activity against Proteus mirabilis at […] degC measured after 72 hr by microdilution method; format: functional; procedure, shortened: as §3
Aspergillus flavus = experiment: Antifungal activity against Aspergillus flavus ATCC 9643 at 28 degC measured after 72 hr by microdilution method; format: functional; settings: ATCC 9643, 72 h; procedure, shortened: as §1
Listeria monocytogenes [10] = experiment: Antibacterial activity against Listeria monocytogenes NCTC 7973 at […] degC measured after 24 hr by microdilution method; format: functional; settings: NCTC 7973, 24 h; procedure, shortened: as §2
Trichoderma viride = experiment: Antifungal activity against Hypocrea rufa IAM 5061 at 28 degC measured after 72 hr by microdilution method; format: functional; settings: IAM 5061, 72 h; procedure, shortened: as §1
Proteus mirabilis [11] = experiment: Antibacterial activity against Proteus mirabilis at […] degC measured after 24 hr by microdilution method; format: functional; procedure, shortened: as §2
Salmonella typhimurium [12] = experiment: Antibacterial activity against Salmonella enterica subsp. enterica serovar TyphimuriumATCC 13311 at […] degC measured after 72 hr by microdilution method; format: functional, Salmonella enterica subsp. enterica serovar Typhimurium; settings: ATCC 13311, 72 h; procedure, shortened: as §3
Aspergillus niger = experiment: Antifungal activity against Aspergillus niger ATCC 6275 at 28 degC measured after 72 hr by microdilution method; format: functional; settings: ATCC 6275, 72 h; procedure, shortened: as §1
Salmonella typhimurium [13] = experiment: Antibacterial activity against Salmonella enterica subsp. enterica serovar Typhimurium ATCC 13311 at […] degC measured after 24 hr by microdilution method; format: functional; settings: ATCC 13311, 24 h; procedure, shortened: as §2
Staphylococcus aureus [14] = experiment: Antibacterial activity against Staphylococcus aureus ATCC 6538 at […] degC measured after 72 hr by microdilution method; format: functional; settings: ATCC 6538, 72 h; procedure, shortened: as §3
Fulvia fulva = experiment: Antifungal activity against Passalora fulva TK5318 at 28 degC measured after 72 hr by microdilution method; format: functional; settings: TK5318, 72 h; procedure, shortened: as §1
Bacillus cereus [15] = experiment: Antibacterial activity against clinical isolate Bacillus cereus at […] degC measured after 72 hr by microdilution method; format: functional; procedure, shortened: as §3
Pseudomonas aeruginosa [16] = experiment: Antibacterial activity against Pseudomonas aeruginosa ATCC 27853 at […] degC measured after 24 hr by microdilution method; format: functional; settings: ATCC 27853, 24 h; procedure, shortened: as §2

Row | SMILES | MIC (Staphylococcus aureus [1]) [µM] | MIC (Escherichia coli [2]) [µM] | MIC (Bacillus cereus [5]) [µM] | MIC (Micrococcus flavus [6]) [µM] | MIC (Listeria monocytogenes [10]) [µM] | MFC (Penicillium ochrochloron) [µM] | MIC (Penicillium ochrochloron) [µM] | MBC (Escherichia coli [3]) [µM] | MFC (Aspergillus fumigatus) [µM] | MIC (Aspergillus fumigatus) [µM] | MBC (Pseudomonas aeruginosa [4]) [µM] | MFC (Talaromyces funiculosus) [µM] | MIC (Talaromyces funiculosus) [µM] | MBC (Listeria monocytogenes [7]) [µM] | MFC (Aspergillus versicolor) [µM] | MIC (Aspergillus versicolor) [µM] | MBC (Micrococcus flavus [8]) [µM] | MBC (Proteus mirabilis [9]) [µM] | MFC (Aspergillus flavus) [µM] | MIC (Aspergillus flavus) [µM] | other results
1 | CC1(C)S[C@@H]2[C@H](NC(=O)[C@H](N)c3ccccc3)C(=O)N2[C@H]1C(=O)O [AMPICILLIN] | 248 (≈ 86.7 µg/mL) | 372 (≈ 130 µg/mL) | 248 (≈ 86.7 µg/mL) | 248 (≈ 86.7 µg/mL) | 372 (≈ 130 µg/mL) | – | – | 492 (≈ 172 µg/mL) | – | – | 1240 (≈ 433 µg/mL) | – | – | 744 (≈ 260 µg/mL) | – | – | 372 (≈ 130 µg/mL) | 492 (≈ 172 µg/mL) | – | – | MIC (Proteus mirabilis [11]): 372 µM (≈ 130 µg/mL); MBC (Salmonella typhimurium [12]): 492 µM (≈ 172 µg/mL); MIC (Salmonella typhimurium [13]): 248 µM (≈ 86.7 µg/mL); MBC (Staphylococcus aureus [14]): 372 µM (≈ 130 µg/mL); MBC (Bacillus cereus [15]): 372 µM (≈ 130 µg/mL); MIC (Pseudomonas aeruginosa [16]): 744 µM (≈ 260 µg/mL)
2 | c1ccc(-c2ccc(C(c3ccccc3)n3ccnc3)cc2)cc1 (stereo unspecified) [BIFONAZOLE] | – | – | – | – | – | 640 (≈ 199 µg/mL) | 480 (≈ 149 µg/mL) | – | 640 (≈ 199 µg/mL) | 480 (≈ 149 µg/mL) | – | 800 (≈ 248 µg/mL) | 640 (≈ 199 µg/mL) | – | 640 (≈ 199 µg/mL) | 320 (≈ 99.3 µg/mL) | – | – | 640 (≈ 199 µg/mL) | 480 (≈ 149 µg/mL) | MFC (Trichoderma viride): 800 µM (≈ 248 µg/mL); MIC (Trichoderma viride): 640 µM (≈ 199 µg/mL); MFC (Aspergillus niger): 640 µM (≈ 199 µg/mL); MIC (Aspergillus niger): 480 µM (≈ 149 µg/mL); MFC (Fulvia fulva): 640 µM (≈ 199 µg/mL); MIC (Fulvia fulva): 320 µM (≈ 99.3 µg/mL)
3 | CC(=O)N1CCN(c2ccc(OCC3COC(Cn4ccnc4)(c4ccc(Cl)cc4Cl)O3)cc2)CC1 (stereo unspecified) [KETOCONAZOLE] | – | – | – | – | – | 3800 (≈ 2020 µg/mL) | 3800 (≈ 2020 µg/mL) | – | 950 (≈ 505 µg/mL) | 380 (≈ 202 µg/mL) | – | 950 (≈ 505 µg/mL) | 380 (≈ 202 µg/mL) | – | 950 (≈ 505 µg/mL) | 380 (≈ 202 µg/mL) | – | – | 3800 (≈ 2020 µg/mL) | 2850 (≈ 1510 µg/mL) | MFC (Trichoderma viride): 5700 µM (≈ 3030 µg/mL); MIC (Trichoderma viride): 4750 µM (≈ 2520 µg/mL); MFC (Aspergillus niger): 950 µM (≈ 505 µg/mL); MIC (Aspergillus niger): 380 µM (≈ 202 µg/mL); MFC (Fulvia fulva): 950 µM (≈ 505 µg/mL); MIC (Fulvia fulva): 380 µM (≈ 202 µg/mL)

Second part, led by results:

Row | MIC (Staphylococcus aureus [1]) [µM] | MIC (Escherichia coli [2]) [µM] | MIC (Bacillus cereus [5]) [µM] | MIC (Micrococcus flavus [6]) [µM] | MIC (Listeria monocytogenes [10]) [µM] | SMILES | MFC (Penicillium ochrochloron) [µM] | MIC (Penicillium ochrochloron) [µM] | MBC (Escherichia coli [3]) [µM] | MFC (Aspergillus fumigatus) [µM] | MIC (Aspergillus fumigatus) [µM] | MBC (Pseudomonas aeruginosa [4]) [µM] | MFC (Talaromyces funiculosus) [µM] | MIC (Talaromyces funiculosus) [µM] | MBC (Listeria monocytogenes [7]) [µM] | MFC (Aspergillus versicolor) [µM] | MIC (Aspergillus versicolor) [µM] | MBC (Micrococcus flavus [8]) [µM] | MBC (Proteus mirabilis [9]) [µM] | MFC (Aspergillus flavus) [µM] | MIC (Aspergillus flavus) [µM] | other results
4 | 17.9 (≈ 9.98 µg/mL) | 17.9 (≈ 9.98 µg/mL) | 17.9 (≈ 9.98 µg/mL) | 17.9 (≈ 9.98 µg/mL) | 17.9 (≈ 9.98 µg/mL) | COc1cc(Cc2nnc(Nc3ccc(C(F)(F)F)cc3)s2)c(S(=O)(=O)N2CCN(C)CC2)cc1OC | 35.8 (≈ 20 µg/mL) | 17.9 (≈ 9.98 µg/mL) | 17.9 (≈ 9.98 µg/mL) | 17.9 (≈ 9.98 µg/mL) | 8.9 (≈ 4.96 µg/mL) | 35.8 (≈ 20 µg/mL) | 17.9 (≈ 9.98 µg/mL) | 8.9 (≈ 4.96 µg/mL) | 35.8 (≈ 20 µg/mL) | 35.8 (≈ 20 µg/mL) | 17.9 (≈ 9.98 µg/mL) | 35.8 (≈ 20 µg/mL) | 35.8 (≈ 20 µg/mL) | 35.8 (≈ 20 µg/mL) | 17.9 (≈ 9.98 µg/mL) | MFC (Trichoderma viride): 17.9 µM (≈ 9.98 µg/mL); MIC (Trichoderma viride): 8.9 µM (≈ 4.96 µg/mL); MIC (Proteus mirabilis [11]): 17.9 µM (≈ 9.98 µg/mL); MBC (Salmonella typhimurium [12]): 35.8 µM (≈ 20 µg/mL); MFC (Aspergillus niger): 35.8 µM (≈ 20 µg/mL); MIC (Aspergillus niger): 17.9 µM (≈ 9.98 µg/mL); MIC (Salmonella typhimurium [13]): 17.9 µM (≈ 9.98 µg/mL); MBC (Staphylococcus aureus [14]): 35.8 µM (≈ 20 µg/mL); MFC (Fulvia fulva): 17.9 µM (≈ 9.98 µg/mL); MIC (Fulvia fulva): 8.9 µM (≈ 4.96 µg/mL); MBC (Bacillus cereus [15]): 17.9 µM (≈ 9.98 µg/mL); MIC (Pseudomonas aeruginosa [16]): 17.9 µM (≈ 9.98 µg/mL)
5 | 172 (≈ 100 µg/mL) | 172 (≈ 100 µg/mL) | 43 (≈ 25 µg/mL) | 86 (≈ 50 µg/mL) | 258 (≈ 150 µg/mL) | CN[C@@H]1[C@H](O[C@H]2[C@H](O[C@H]3[C@H](O)[C@@H](O)[C@H](N=C(N)N)[C@@H](O)[C@@H]3N=C(N)N)O[C@@H](C)[C@]2(O)C=O)O[C@@H](CO)[C@H](O)[C@H]1O [STREPTOMYCIN] | – | – | 344 (≈ 200 µg/mL) | – | – | 344 (≈ 200 µg/mL) | – | – | 516 (≈ 300 µg/mL) | – | – | 172 (≈ 100 µg/mL) | 344 (≈ 200 µg/mL) | – | – | MIC (Proteus mirabilis [11]): 172 µM (≈ 100 µg/mL); MBC (Salmonella typhimurium [12]): 344 µM (≈ 200 µg/mL); MIC (Salmonella typhimurium [13]): 172 µM (≈ 100 µg/mL); MBC (Staphylococcus aureus [14]): 344 µM (≈ 200 µg/mL); MBC (Bacillus cereus [15]): 86 µM (≈ 50 µg/mL); MIC (Pseudomonas aeruginosa [16]): 172 µM (≈ 100 µg/mL)
